Results on 2 compounds are retold here after ChEMBL document CHEMBL1649491, “Renal disposition of colistin in the isolated perfused rat kidney” (Antimicrob Agents Chemother, 2009).

Positions of bridges follow the written chain, without caps; N, C: chain ends. Non-standard residues stand in square brackets, D forms with d. Residues, ends and D or L forms follow the SMILES beside them. *: point of attachment. Heptanoyl(6-Me) = CC(C)CCCCC(=O)*; Dab = NCC[C@H](N)C(=O)O

The nature of data set [1]: (§1) Fraction unbound in […] at 1 ug/ml by LC-MS/MS analysis. As to conditions: rat. The class given is ADME, cell-free, Plasma. The essentials:
(§2)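 Unbound fraction was measured in IPK perfusate by ultrafiltration, at colistin sulfate levels approximating initial and end perfusion concentrations. Colistin A and B in ultrafiltrate and unfiltered perfusate were quantified by LC-MS/MS. fu is the ultrafiltrate/perfusate concentration ratio, determined separately for A and B.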

A short description of data set [2]: Drug absorption in rat tubular urine at 2 ug/ml after 5 to 105 mins by LC-MS/MS analysis. The class given is ADME, tissue-based. The gist of the method: (§3)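 Isolated perfused kidneys from male Sprague-Dawley rats (400 to 450 g) in a recirculating 160 ml perfusate with [3H]inulin (130 kBq) for GFR. Colistin sulfate bolus gave an initial 2 µg/ml (1.27 µM colistin A+B). Urine was collected in 5-min intervals from 5 to 105 min, with perfusate sampled at midpoints. Colistin A and B were measured by LC-MS/MS. CLR and CR were derived; n = 5, mean ± SD.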

Data set [3] relates to Kidney. In words: Tubular reabsorption in rat perfused kidney at 2 ug/ml after 5 to 105 mins by LC-MS/MS analysis. The class given is ADME, tissue-based. The essentials:
as §3

Data set [4] has as its system Kidney. In words: Clearance in rat perfused kidney assessed as clearance ratio at 2 ug/ml after 5 to 105 mins by LC-MS/MS analysis. It counts as ADME, tissue-based. The essentials: as §3
The nature of data set [5]: (§4) Fraction unbound in Sprague-Dawley rat plasma. The settings on record: Sprague-Dawley. It counts as ADME, cell-free.
Data set [6] can be described thus: (§5) Clearance in rat perfused kidney at 2 ug/ml after 5 to 105 mins by LC-MS/MS analysis. The class given is ADME, tissue-based. The settings on record: perfused kidney. The gist of the method:
as §3

The test system of data set [7] is Plasma. The description is as §1. The class given is ADME, cell-free. As to conditions: rat. The essentials: as §2
The test system of data set [8] is Plasma. The data set is described as §4. The class given is ADME, cell-free.
For data set [9], the system named is Kidney. The data set is described as §5. It counts as ADME, tissue-based. The settings on record: in vivo. The essentials:
as §3

With `CC(C)CCCCC(=O)N[C@@H](CCN)C(=O)N[C@H](C(=O)N[C@@H](CCN)C(=O)N[C@H]1CCNC(=O)[C@H]([C@@H](C)O)NC(=O)[C@H](CCN)NC(=O)[C@H](CCN)NC(=O)[C@H](CC(C)C)NC(=O)[C@@H](CC(C)C)NC(=O)[C@H](CCN)NC1=O)[C@@H](C)O` [COLISTIN B] ({Heptanoyl(6-Me)}-[Dab]T[Dab][Dab][Dab][dL]L[Dab][Dab]T; lactam 4-C), in [1], the fraction unbound (usually the share of the substance not bound to proteins or other matrix) at 1 ug/ml turned out to be 0.6. In addition, the Activity (in [2]; in the data set on Kidney [3]) was > 90% throughout. In addition, the Ratio in the data set on Kidney [4] is < 0.1. Also, in data set [5], the fraction unbound is 0.52. This compound also yielded a CL renal at 2 ug/ml in [6] of 0.028 mL/min.

In the case of COLISTIN, the Fu was found to be 0.41 with Plasma [7] and 0.36 in the data set with Plasma [8]. Moreover, the Activity (in data set [2]; with Kidney [3]) was > 90% each time. Moreover, the Ratio in the data set on Kidney [4] is on record as < 0.1. This compound also gave a CL with Kidney [9] of 0.028 mL/min.
